Most compounds without a hit are left out; they make up all but 2.9% or so of the library.
Apaf1 inhib – inhibitors of human Apaf-1 apoptosome. 0.71% of 330,000 active. O14727. AID 489030. inhibition, % at 20 µM. reconstituted apoptosome caspase-3 activity, DEVD-Rh110 fluorescence; active = inhibition of at least 40% at 20 µM;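 also: plate controls were DMSO wells for no effect and DEVD-CHO caspase inhibitor wells for full effect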
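Material: reconstituted apoptosome with Apaf-1, cytochrome c, caspase-9, procaspase-3, dATP / Buffer or medium: pH 7.5 Hepes buffer with CHAPS, BSA, DTT / Also added: cytochrome c with DEVD-Rh110 / Schedule: compound with Apaf-1, dATP, procaspase-3 30 min, then 50 min reaction, room temperature / Technique: rhodamine 110 fluorescence at Ex 480/Em 540 nm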
SENP8 block-1 – SENP8 protease inhibition | 1.2% of 330,000 active | purified SENP8, Z-RLRGG-aminoluciferin cleavage, luminescence | inhibition, % at 10 µM; in the data active = inhibition above about 50%
Target sequence (Q96LD8 whole entry, looked up): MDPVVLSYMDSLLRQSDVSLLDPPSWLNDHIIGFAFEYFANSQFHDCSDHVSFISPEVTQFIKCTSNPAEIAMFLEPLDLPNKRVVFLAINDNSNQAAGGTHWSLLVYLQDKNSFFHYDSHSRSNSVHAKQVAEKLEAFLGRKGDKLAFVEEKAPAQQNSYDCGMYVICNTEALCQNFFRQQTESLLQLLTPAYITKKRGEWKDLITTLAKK
SENP1 inh – blocks the human SENP1 SUMO protease catalytic domain. AID 624204. recombinant SENP1 catalytic domain, CyPet-SUMO1-YPet FRET cleavage. 0.21% of 360,000 active. inhibition, % at 10 µM. Q9P0U3;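 active = inhibition at least 30% at 10 µM, raw YFP signal under a set limit, fluorescence ratio 0.5 to 1.5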;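 also: 0% = enzyme with DMSO and 100% = no enzyme wells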
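Assay system – human recombinant His6-tagged SENP1 catalytic domain enzyme · Input – SENP1 enzyme, 20 pM final · Buffer or medium – Tris pH 8 buffer plus EDTA, NaCl, BME, BSA, NP40, catalase · Schedule – 50 min reaction at room temperature · Technique – FRET read of cyan and yellow fluorescence · Control set – no-enzyme wells low, DMSO-plus-enzyme wells high control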
SENP8 block-2 – inhibitors of human SENP8 protease | Q96LD8 | recombinant SENP8, Nedd8 substrate fluorescence | inhibition, % at 20 µM | 0.64% of 360,000 active | AID 602440; in the data active = inhibition mostly above about 40%, no sharp cut-off; inactive = mostly below about 27%
SENP6 inh – SENP6 protease inhibition; Q9GZR1; Recombinant SENP6 catalytic domain, aminoluciferin luminescence; inhibition, % at 10 µM; 1.8% of 330,000 active;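 active = inhibition above about 50% at the single tested dose, limit read from the data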;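 also: plate controls were DMSO wells with enzyme for no effect and DMSO wells lacking enzyme for full effect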
SENP7 inh – inhibitors of human SENP7 protease; Q9BQF6; inhibition, % at 5 µM; recombinant SENP7, Z-RLRGG-aminoluciferin luminescence, 40 min; 1.5% of 330,000 active;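 active = inhibition above about 50% at the single test dose, limit read from the data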;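 also: plate controls were DMSO with enzyme for no effect and no enzyme buffer wells for full effect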
SENP8 conf – confirmation of human SENP8 protease inhibitors; shares compounds with SENP7 inh; Recombinant SENP8, Z-RLRGG-aminoluciferin luminescence, 60 min; inhibition, % at 12.5 µM; 40% of 6,200 active;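 active = mean inhibition across replicates above about 50%, limit read from the data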
SENP6 conf – human SENP6 inhibition, confirmed; AID 488915; inhibition, % at 12.5 µM; recombinant SENP6, Z-RLRGG-aminoluciferin luminescence; 58% of 6,200 active; shares compounds with SENP7 inh
SENP7 confirm – human SENP7 inhibition, confirmed; inhibition, % at 12.5 µM; 69% of 6,200 active; recombinant SENP7, Z-RLRGG-aminoluciferin luminescence, 40 min; shares compounds with SENP7 inh
Casp3 select – inhibits human caspase-3 in SENP selectivity test. 60% of 6,200 active. inhibition, % at 12.5 µM. shares compounds with SENP7 inh. purified caspase-3, Z-DEVD-aminoluciferin luminescence, 60 min;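 active = mean inhibition above about 50%, limit read from the data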;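 also: plate controls were enzyme with DMSO for no effect and wells without caspase-3 for full effect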
Target sequence (P42574 28-227 limits assumed): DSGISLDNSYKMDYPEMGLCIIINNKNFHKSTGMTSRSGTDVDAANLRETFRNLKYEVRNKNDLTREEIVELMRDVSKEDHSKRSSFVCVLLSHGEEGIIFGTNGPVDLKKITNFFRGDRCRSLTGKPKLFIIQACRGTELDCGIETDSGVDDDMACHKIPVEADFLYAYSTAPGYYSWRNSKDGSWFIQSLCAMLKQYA
Luc interf – counter-screen for SENP inhibitors: luminescence interference; shares compounds with SENP7 inh; Pre-incubated SENP8/Z-RLRGG-aminoluciferin, luciferase luminescence interference; inhibition, % at 12.5 µM; 39% of 6,200 active; AID 488919;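 active = mean inhibition above about 50% when retested at one dose, limit read from the data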;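 also: plate controls were DMSO wells with completed reaction for no effect and substrate without enzyme for full effect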
Active calls of the source: *; i = inactive; . = no result shown.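 The calls were made as follows, unless noted: active = mean inhibition above about 50% in the one-dose retest (limit read from the data); inactive = the rest.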

SMILES	Apaf1 inhib	SENP8 block-1	SENP1 inh	SENP8 block-2	SENP6 inh	SENP7 inh	SENP8 conf	SENP6 conf	SENP7 confirm	Casp3 select	Luc interf
Cc1sc(NC(=O)c2ccc(Br)s2)c(C(N)=O)c1C	10	26	-2	-54	76*	51*	25	20	45	22	11
COc1ccccc1Cc1c(-c2ccccc2)nc2cc(C)c(Br)c(C)n12	.	.	-4	-4	.	.	.	.	.	.	.
COc1ccc(-c2ccc3sc4ccccc4c(=O)c3c2)cn1	16	15	-107	-392	95*	101*	14	21	8	74*	14
Cc1ccc2cc(C(c3nnnn3CC3CCCO3)N3CCc4ccccc4C3)c(=O)[nH]c2c1 (stereo unspecified)	87*	74*	-57	-50	7	86*	7	10	0	-3	-3
CCOc1ccc(C(=O)Nc2cccc(C(=O)O)c2C)cc1Cl	-2	93*	-1	11	100*	98*	97*	98*	102*	80*	97*
CS(=O)(=O)c1ccc(-c2csc(C(O)c3cccc(Cl)c3)n2)cc1 (stereo unspecified)	.	.	0	1	.	.	.	.	.	.	.
O=C(N/N=C/c1ccc2c(c1)OCO2)c1ccccn1	-24	70*	1	-87	80*	92*	4	68*	90*	85*	33
COc1cccc(/C=N/Nc2ccc(C(=O)O)cc2)c1O	-18	98*	-7	-29	99*	99*	99*	100*	102*	98*	97*
Cc1cc(N)n(-c2ccc(Cl)cc2)n1	-2	-6	1	9	12	4	.	.	.	.	.
Cc1ccnc(N/C=C/C(=O)c2ccc(Br)cc2)c1	6	87*	-41	-202	88*	96*	26	40	60*	54*	18
Cc1ccc(-c2csc(NC(=O)c3ccc(Br)cc3)c2C(=O)O)cc1	16	86*	3	-168	71*	11	-8	87*	74*	76*	29
CN(C)c1ccc(N=Nc2nc3ccccc3n2C)cc1	11	97*	5	50*	100*	100*	95*	101*	103*	89*	36
O=C(O)c1cc(-c2ccc(/C=C3\NC(=O)N(c4ccccc4)C3=O)o2)ccc1Cl	4	3	-39	i	24	8	.	.	.	.	.
COc1ncccc1-c1nnn(-c2ccc(Cl)c(Cl)c2)n1	7	20	0	9	43	30	.	.	.	.	.
Cc1ccc(NC(=O)c2ccc3c(c2)OCCO3)cc1C	4	86*	0	9	91*	92*	-11	86*	98*	86*	88*
CC1CCN(c2c(NCC3CCC(C(=O)NCCCc4ccccc4)CC3)c(=O)c2=O)CC1 (stereo unspecified)	0	-7	.	.	0	-1	.	.	.	.	.
c1ccc(CNc2ccc3ccccc3n2)nc1	-8	86*	-4	-164	87*	-14	88*	89*	99*	92*	91*
CNc1cncc(-c2cccnc2)n1	.	.	-10	-477	.	.	.	.	.	.	.
CS(=O)(=O)N(CC(=O)N1CCCC1)c1cccc(C(F)(F)F)c1	.	.	2	8	.	.	.	.	.	.	.

Screening results deposited in PubChem BioAssay by Sanford-Burnham Center for Chemical Genomics.
